RAD54 inh: RAD54 (human) branch migration inhibition | Q92698 | RAD54 Holliday junction branch migration, FAM/BHQ fluorescence | inhibition, % at 10.4 µM | 360,000 tested, 0.14% active;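 active = mean normalized replicate activity at least 40 and at least half of replicates scoring 40 or more; inconclusive = only one of the two criteria met; inactive = mean below 40 and under half of replicates reaching 40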;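 note: inhibitors cause a drop in the FAM fluorescence signal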
RAD52 anneal inh: blocks human RAD52 DNA annealing. 360,000 tested, 0.46% active. inhibition, % at 18.7 µM. AID 651710. P43351. recombinant RAD52 DNA annealing, FRET fluorescence;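 active = every replicate showing at least 50% inhibition; inconclusive = mean inhibition at least 50% but not in every replicate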
Target sequence (P43351 whole entry, looked up): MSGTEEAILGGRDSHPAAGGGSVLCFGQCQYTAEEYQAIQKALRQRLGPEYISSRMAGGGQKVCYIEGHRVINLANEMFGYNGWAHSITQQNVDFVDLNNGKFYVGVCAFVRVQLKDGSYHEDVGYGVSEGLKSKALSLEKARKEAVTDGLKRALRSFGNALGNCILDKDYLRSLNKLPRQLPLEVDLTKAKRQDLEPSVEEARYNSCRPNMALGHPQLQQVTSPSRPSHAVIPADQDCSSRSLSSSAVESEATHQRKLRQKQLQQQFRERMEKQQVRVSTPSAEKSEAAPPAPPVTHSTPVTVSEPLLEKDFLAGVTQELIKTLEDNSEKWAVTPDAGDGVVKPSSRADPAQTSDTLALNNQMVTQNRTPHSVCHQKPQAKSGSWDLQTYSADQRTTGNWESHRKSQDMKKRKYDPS
Ecoli rRNA inh: inhibits bacterial ribosomal RNA function over humanized ribosomes | GFP signal change (wild-type ribosome), % (concentration not given with the values) | 350,000 tested, 1.6% active | E. coli WT GFP vs humanized-ribosome RFP mutants, fluorescence, 24 h; stronger effect = lower value; DMSO median 0, no signal -100;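 active = significant combined selectivity score with lowered wild-type GFP, culture density cut under 30%, mutant RFP and density less affected; inactive = any of these conditions unmet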
PglD inh: PglD (C. jejuni) enzyme inhibition; 360,000 tested, 0.098% active; purified PglD enzyme, DTNB colorimetric CoA detection; inhibition, % at 12.5 µM; in the data active = inhibition above about 16%, passing the limit was not always enough; inconclusive = no clear call, values can overlap the other calls
Cneo AK release: Cryptococcus neoformans lysis via adenylate kinase release; C. neoformans lysis, adenylate kinase release luminescence, 4 h; normalised: neutral wells 0, clomiphene wells 100; lysis activity, % at 15 µM; 360,000 tested, 0.2% active; AID 651654;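 active = mean lysis activity across replicates of at least 80%, whatever share of replicates individually reach that level; inactive = mean lysis activity below 80%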
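Test system: log-phase Cryptococcus neoformans yeast cells. Input: 5 × 10^6 yeast cells/mL. Medium: fresh YPD growth medium. Doses: single dose. Incubation: static 4 h at 37 °C with compound, 1 h detection. Measured by: luminescent adenylate kinase detection reagent. Read-out: signal increase indicating cell lysis. Benchmarks: Clomiphene.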
DNA binding: DNA binding artifact in Rad54 counter-screen. shares compounds with RAD54 inh. AID 651673. AC50, µM (highest dose often 35 µM). Acridine orange-DNA displacement, fluorescence polarization, 20 min. 460 tested, 8% active;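 active = signal drop giving an AC50 within twice the top valid tested concentration of each sample, actives reach about 35 µM in these data; inactive = activity opposite to expected, plus the rest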;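 note: polarization loss reports compound binding to salmon sperm DNA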
DNA binder FP: DNA binding artifact in RAD52 counter-screen. shares compounds with RAD52 anneal inh. Salmon sperm DNA/acridine orange FP displacement. AC50, µM. 1,000 tested, 8% active;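 active = fitted half-maximal concentration for signal loss at or below twice the highest dose tested, in every separate run, actives reach about 64 µM in these data; inconclusive = runs disagree, or flat partial signal loss, or poor fit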
Of the large screens only hits and unclear results are named; the others gave an inactive call (follow-up assays come after a bar, where shown). Compounds with a hit are over-represented: about 1.9% of the library has one in this group of screens.

CN(C)CCCNc1nc2cc(-c3ccccc3)sc2c(=O)n1C	RAD54 inh inconclusive, RAD52 anneal inh 53.5 | DNA binding inactive | DNA binder FP inactive
CCCN(CCC)CCCNC(=O)c1cc2c(-c3ccc(OC)c(OC)c3)nn(C)c2s1	RAD54 inh 104.3, RAD52 anneal inh 89.8 | DNA binding inactive | DNA binder FP inactive
COc1cccc2c(C)cc(N3CCCCCC3)nc12	none
Cc1ccc(SCC(=O)NCCCc2ccccc2)cc1	none
COc1ccc(NC(=O)CCN2CCN(c3ccc(F)cc3)CC2)cc1	none | DNA binder FP inactive
Cc1coc2cc3oc(=O)c(CCC(=O)N[C@@H](CCCNC(N)=O)C(=O)O)c(C)c3cc12	none
CCC(=O)N1C[C@@H](C)[C@H](OC)CN(C)C(=O)c2cc(NC(=O)c3cnccn3)ccc2OC[C@@H]1C	none
CCc1ccc2nc3nc(C)cc(C)c3c(N)c2c1	RAD54 inh 87.6, RAD52 anneal inh 82.5 | DNA binding inactive | DNA binder FP inactive
COc1ccccc1Nc1nc(NCCCN(C)C)nc(N)c1[N+](=O)[O-]	RAD54 inh 77.0, RAD52 anneal inh 94.7 | DNA binding inactive | DNA binder FP inactive
O=C(NCC[C@@H]1CC[C@H](NC(=O)c2ccccc2F)[C@H](CO)O1)c1cnccn1	none
COc1cc(C)c2sc3ccccc3c(=O)c2c1NCCN(C)C	RAD54 inh 92.8, RAD52 anneal inh 94.5 | DNA binding 9.33µM | DNA binder FP 17.5µM
O=C(O)c1ccc(CSc2nc3ccc(NC(=O)c4ccccc4C(=O)O)cc3s2)cc1	none
CN(C)CCCNc1nc2cc(-c3ccc(F)cc3)sc2c(=O)n1C	RAD54 inh 69.7, RAD52 anneal inh 71.3 | DNA binding inactive | DNA binder FP inactive
COCC(=O)Nc1ccc2c(c1)C(=O)N(C)[C@@H]1CC[C@H](CC(=O)N3CCc4ccccc4C3)O[C@H]1CO2	none
Cc1noc(C)c1S(=O)(=O)N(C)C[C@@H]1Oc2ccc(NS(=O)(=O)c3ccc(Cl)cc3)cc2C(=O)N([C@H](C)CO)C[C@@H]1C	none
O=C(CSc1nc(NS(=O)(=O)c2ccccc2)cc(=O)[nH]1)Nc1cccc(C(F)(F)F)c1	none
O=C(C[C@@H]1CC[C@H](NC(=O)C2CCOCC2)[C@@H](CO)O1)NCc1ccncc1	none (no result: RAD54 inh, PglD inh, Cneo AK release)
O=C(NCc1ccccc1)[C@]1(Cc2ccccc2)N=C(c2ccc(OCCCO)cc2)O[C@@H]1c1ccccc1	none (no result: Ecoli rRNA inh)
CC1CCN(S(=O)(=O)c2ccc(NC(=O)N3c4ccccc4Sc4ccccc43)cc2)CC1	none (no result: RAD52 anneal inh, Ecoli rRNA inh)
CCS(=O)(=O)N1CCCCN2[C@H](CO)[C@H](c3ccc(C#Cc4ccccc4OC)cc3)[C@@H]2C1	none
Oc1ccc(Cl)cc1C1=NNC(c2cccs2)C1 (stereo not given)	none
CN(C)CCCN(C(=O)c1ccc([N+](=O)[O-])o1)c1nc2cc3c(cc2s1)OCO3	RAD54 inh inconclusive, RAD52 anneal inh 75.1 | DNA binding inactive | DNA binder FP inconclusive
CCOc1cc2[nH]c(=S)n(Cc3ccc(C(=O)NCCCN(CC)CC)cc3)c(=O)c2cc1OCC	RAD54 inh 51.1, RAD52 anneal inh 67.4 | DNA binding inactive | DNA binder FP inactive
COc1ccc(Cc2c(-c3ccc(OC)c(OC)c3)nc3c(C)cc(Br)cn23)c(C)c1	RAD54 inh 60.2, RAD52 anneal inh 51.9 | DNA binding inactive | DNA binder FP inactive
COc1ccc(-c2nn(C)c3sc(C(=O)NCCN(C)C)cc23)cc1OC	RAD54 inh 96.5, RAD52 anneal inh 101.0 | DNA binding inactive | DNA binder FP inactive
CC1(C)N=C(N)N=C(N)N1c1ccccc1	none (no result: RAD52 anneal inh, Ecoli rRNA inh)
